High-throughput results deposited in PubChem by several laboratories.
Only some compounds are listed: those with a hit (about 9.6% of all), similar ones and a draw of the others.
bCat KO growth: beta-catenin-lacking colon tumor cell growth suppression; HCT116 beta-catenin knockout viability, CellTiter-Glo, 60 h; hits give low values; viability, % at 10 µM; 140,000 compounds, 1.5% hits;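 active = viability at or under a set limit, the compound median less 4 SD, cut at about 6% in these data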;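 note: 0% = Hyamine 1622 control at 20 µM and 100% = untreated cell control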
PMI act satM6P: activators of human phosphomannose isomerase at near-saturating mannose 6-phosphate | activation factor at 20 µM | 190,000 compounds, 0.34% hits | coupled PMI enzyme assay, resazurin fluorescence, 20 min; hits give high values; 1 = untreated enzyme, 0 = substrate-free blank | P34949;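 active = activation factor of 2 or more at 20 µM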
Target sequence (P34949 whole entry, looked up): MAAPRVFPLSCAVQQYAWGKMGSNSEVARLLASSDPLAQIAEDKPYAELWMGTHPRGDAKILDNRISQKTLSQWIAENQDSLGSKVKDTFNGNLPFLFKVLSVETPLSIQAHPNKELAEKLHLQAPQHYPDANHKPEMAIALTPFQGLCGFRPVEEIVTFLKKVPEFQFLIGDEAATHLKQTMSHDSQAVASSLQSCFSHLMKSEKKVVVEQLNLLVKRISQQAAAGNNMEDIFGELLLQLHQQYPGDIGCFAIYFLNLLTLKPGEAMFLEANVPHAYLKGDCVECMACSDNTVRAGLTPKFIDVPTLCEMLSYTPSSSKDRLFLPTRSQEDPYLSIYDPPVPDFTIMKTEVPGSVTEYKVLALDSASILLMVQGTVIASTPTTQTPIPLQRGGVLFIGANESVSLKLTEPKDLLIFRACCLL
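test system = human PMI in coupled enzyme assay | medium = HEPES-buffered pH 7.4 with magnesium and detergent | also added = 1.0 mM mannose-6-phosphate substrate with 0.22 mM NADP+ | compound = 20 µM single dose | times = 20 min incubation at room temperature | measured by = resorufin fluorescence (Ex 544/Em 590 nm) from resazurin via diaphorase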
PMI activator: phosphomannose isomerase (human) activation | AID 1214 | 190,000 compounds, 0.005% hits | purified human PMI, coupled resazurin fluorescence, 20 min; hits give high values; 1 = vehicle control, 0 substrate-free wells | activation factor at 20 µM | P34949;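 active = activation factor of 2 or more at 20 µM, relative to plate controls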
L major viab: reduces viability of Leishmania major promastigotes; inhibition, % at 10 µM; 200,000 compounds, 9% hits; resazurin fluorescence viability; in the data active = inhibition above about 50%;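 note: promastigotes grown with compound for 44 hours at 28 °C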
PTEN del growth: growth suppressors of cells with PTEN tumor suppressor deletion; HCT116 PTEN-null viability, CellTiter-Glo, 60 h; hits give low values; viability, % at 10 µM; 140,000 compounds, 1.2% hits;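 active = viability at or below a set limit, 4 SD under the median of all tested compounds, cut at about 3.7% in these data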;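 note: PTEN knockout HCT116 line with beta catenin targeted HCT116 as companion control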
Numbers without * were called inactive; . = not tested or not shown.

SMILES	bCat KO growth	PMI act satM6P	PMI activator	L major viab	PTEN del growth
C=CCn1c(SCc2nc3ccccc3[nH]2)nnc1-c1cccc(OC)c1	82.4	0.9	0.9	28.1	82.7
O=C(N/N=C/c1ccncc1)c1cccc([N+](=O)[O-])c1	93.0	1.1	1	-1.8	87.2
Cc1ccc(S(=O)(=O)c2ccc(Cl)cc2)cc1S(=O)(=O)N1CCN(C)CC1	76.8	1	1	99.2*	76.3
CC(C)OC(=O)C1C2C=CC3(CN(Cc4cccs4)C(=O)C13)O2 (configuration not stated)	101.3	1	1	-11.8	97.8
Brc1ccccc1-n1nnc(-c2cccnc2)n1	.	1	1	18.2	.
OCCN1CCN(CCOc2ccccc2-c2ccccc2)CC1	88.3	1.4	1.4	1.3	95.2
c1ccc(-c2ccccc2OCCN2CCOCC2)cc1	87.1	1.1	1.1	-0.2	97.8
O=C(NCCC1=CCCCC1)C(=O)NCC1OCCCN1S(=O)(=O)c1cc(F)ccc1F (configuration not stated)	.	1	1	4.3	.
COCCNC(=O)COc1cccc2c1OC(C)(C)C2	.	1.1	1.1	-10.4	.
Cc1ccc(/C(N)=N/OC(=O)CSc2ccccc2)cc1	.	0.9	0.9	-7.0	.
CC(C)CCC1CC(CSC(=N)N)OC1=O (configuration not stated)	95.6	1	0.9	4.7	99.0
O=C(C1CCCO1)N1CCN(C(=S)Nc2ccccc2Cl)CC1 (configuration not stated)	94.9	1	0.8	4.2	106.4
O=C(CCl)Nc1cccc(S(=O)(=O)N2CCCCCC2)c1	18.1	1	1	85.5*	16.9
CN1C/C(=C\c2ccc(N3CCOCC3)cc2)C(=O)/C(=C/c2ccc(N3CCOCC3)cc2)C1	2.9*	0.8	1	100.2*	2.2*
Cc1[nH]c2ccccc2c1C(O)CN1CCN(c2cccc(C(F)(F)F)c2)CC1 (configuration not stated)	29.1	0.9	0.9	60.2*	22.4
O=C(CN1CCCCCC1)N/N=C/c1ccc(Cl)c(Cl)c1	96.1	0.9	0.8	87.9*	106.8
O=C(CSc1nc2c(cnn2-c2ccccc2)c(=O)[nH]1)N1N=C(c2cccs2)CC1c1ccc(F)cc1 (configuration not stated)	75.0	0.9	0.9	68.9*	59.6
S=C(Nc1ccccc1)N1CCCCCC1	95.1	1	0.9	-6.5	96.2
CCN(CCNC(=O)C1CCCN(S(=O)(=O)CC)C1)c1ccccc1 (configuration not stated)	99.5	0.8	0.9	-2.8	94.6
O=S(=O)(/C=C/c1ccccc1)N1CCN(c2cccc(Cl)c2)CC1	98.2	1	1	-0.7	91.7
Cc1ccc(C2CC(C(F)F)n3ncc(C(=O)Nc4cnn(Cc5ccccc5C)c4)c3N2)cc1 (configuration not stated)	1.8*	0.9	0.9	43.5	2.1*
CCC(C)NCCCOc1c(C)cc(C)cc1Br (configuration not stated)	49.5	1	1	99.4*	49.0
CC(SCc1ccccc1)C(=O)Nc1ccccc1-c1ccccc1 (configuration not stated)	80.2	0.9	0.9	56.9*	69.4
CN(C(=O)c1sc2nc(N3CCOCC3)c3c(c2c1N)CCCC3)c1ccccc1	.	1	0.7	100.2*	.
CCOc1cc(CNc2ccc(OC)cc2)cc(Br)c1OCC(=O)NC(C)(C)C	20.6	0.8	0.8	99.9*	31.5
SMILES	bCat KO growth	PMI act satM6P	PMI activator	L major viab	PTEN del growth
CC(NC(=O)Nc1ccccc1)C(c1ccccc1)N1CCOCC1 (configuration not stated)	96.6	1	1.1	52.2*	91.0
CCN(CC)S(=O)(=O)c1ccc(Oc2ccccc2)cc1	76.3	0.9	0.9	99.4*	78.1
CS(=O)(=O)c1sc2nc(-c3cccs3)cc(-c3ccccc3)c2c1N	77.2	2.2*	1.6	47.9	75.4
O=C(COC(=O)CNC(=O)c1sc2ccccc2c1Cl)Nc1cc(Cl)cc(Cl)c1	.	1	1	-6.5	.
CCCS(=O)(=O)N1CCN(S(=O)(=O)c2ccc(F)cc2)CC1	85.9	1	1.1	2.9	94.3
N=C1C(c2nc3ccccc3c(=O)[nH]2)=C(O)CN1CCc1ccccc1	76.9	0.9	0.9	59.9*	78.0
COc1ccccc1/C=C(/C(=O)OCC(=O)Nc1ccccc1C)c1ccccc1	90.8	0.9	0.8	-3.5	88.8
COc1ccc(NS(=O)(=O)c2ccc(N3CCCC3)c(NC(=S)Nc3cccc(C)c3C)c2)cc1	74.0	0.4	0.2	57.9*	69.2
COc1ccccc1NC(CC(=O)c1ccccc1)C(=O)OCC(=O)c1ccc(F)cc1 (configuration not stated)	75.0	1.1	1	14.4	72.8
CC(C)(C)c1ccc(/C=N/Nc2cccc(C(=O)O)c2)cc1	.	2*	1.7	-9.7	.
CCOC(=O)C1=C(O)/C(=C/c2ccc(C)o2)SC1=NC(=O)c1ccccc1C	.	.	.	12.1	.
CC/C(=C\C1CCCCC1)C(NP(=O)(c1ccccc1)c1ccccc1)c1ccccc1 (configuration not stated)	5.6*	0.8	0.8	21.4	3.9
C=CCNCCOCCOc1ccc(C)cc1Br	80.8	1	1	98.7*	73.4
Cc1noc(C)c1COC(=O)c1ccc(S(=O)(=O)N2CCCCC2)cc1	.	1	0.9	-3.7	.
CCC(C)(C)n1nnnc1C(c1cccnc1)N1CCC(Cc2ccccc2)CC1 (configuration not stated)	.	.	.	90.5*	.
Cc1ccc(S(=O)(=O)NC2CCOC(C)(C)C2)cc1 (configuration not stated)	91.6	0.9	0.9	5.1	92.4
Cc1sc(NC(=O)c2ccco2)c(C(c2ccccc2)N2CCC(C)CC2)c1C (configuration not stated)	.	1	0.9	37.3	.
COc1ccc(CCNC(=O)c2ccc(Cl)c(S(=O)(=O)N(C)c3ccccc3)c2)cc1	59.6	1	0.8	98.1*	55.6
O=C(O)CCn1cc(/C=C/C(=O)c2ccc(Cl)cc2)c(-c2ccc(Br)cc2)n1	41.7	0.8	0.8	1.4	24.8
CCOc1cccc2sc(NN)nc12	.	2.2*	1.6	4.8	.
CCN(CC)S(=O)(=O)c1ccc(NN=C2CCN(C)CC2)c([N+](=O)[O-])c1	.	0.9	1	81.3*	.
Cc1ccc(-c2nc3c(=O)n(C)c4ccccc4c3o2)cc1	85.3	1.4	1.2	62.6*	77.5
CC1(C)Cc2c(c(N3CCOCC3)nc3snc(N)c23)CO1	1.9*	1	0.9	-1.4	1.9*
COc1ccc(-c2nc(NC(=O)c3ccc(OCC(=O)Nc4ccc(F)cc4)c(OC)c3)sc2C)cc1	48.1	1	1	69.0*	37.7
c1ccc(-c2ccccc2OCCOCCN2CCc3ccccc3C2)cc1	.	0.9	1	76.8*	.
CC(=O)c1nc(N2C(=O)CC(Cc3cc(C)cc(C)c3)C2=O)sc1C (configuration not stated)	100.3	1.1	1	53.6*	110.2
